Calls of active or inactive are those of the source. No cut-off for these calls is given here.
Key:
Leishmania donovani [1] = experiment: Antileishmanial activity against intracellular amastigote stage of Leishmania donovani MHOM/ET/67/HU3 infected in human THP1 cells assessed as reduction in parasite count at 12.5 uM after 3 days by confocal microscopy; type: functional, organism-based; conditions: THP-1
[2] = Selectivity index, ratio of IC50 for human THP1 cells to IC50 for intracellular amastigote stage of Leishmania donovani MHOM/ET/67/HU3; type: toxicity, cell-based, THP-1; conditions: read-out: Selectivity Index
Summary of the method: (§1)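 Host THP-1 cytotoxicity was taken from the same intracellular amastigote images (PMA-differentiated, infected, 3-day compound exposure) by counting cell numbers normalized to 1 % DMSO. CC₅₀ is the average of duplicates; SI was calculated from EC₅₀ and CC₅₀.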

Leishmania donovani [3] = experiment: Antileishmanial activity against extracellular promastigote stage of Leishmania donovani MHOM/ET/67/HU3 incubated for 28 hrs followed by additional 20 hrs incubation
Trypanosoma cruzi [4] = experiment: Antitrypanosomal activity against intracellular Trypanosoma cruzi infected in human U2OS cells assessed as reduction in parasite count at 12.5 uM after 48 hrs by confocal microscopy; type: functional, organism-based
[5] = Cytotoxicity against human U2OS cells infected with intracellular Trypanosoma cruzi; type: cell-based
Summary of the method: (§2)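 U2OS cytotoxicity was measured in the same 48 h T. cruzi infection assay by counting host cell numbers in the DRAQ5-stained confocal images to give CC₅₀. SI was calculated from EC₅₀ and CC₅₀.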

Trypanosoma cruzi [6] = experiment: Antitrypanosomal activity against intracellular Trypanosoma cruzi infected in human U2OS cells assessed as reduction in parasite count at 400 uM after 48 hrs by confocal microscopy; type: functional, organism-based
[7] = Selectivity index, ratio of IC50 for human U2OS cells to IC50 for intracellular Trypanosoma cruzi; type: toxicity, cell-based; conditions: U2OS cells versus intracellular Trypanosoma cruzi, read-out: Selectivity Index; summary of the method: as §2
Trypanosoma cruzi [8] = experiment: Antitrypanosomal activity against intracellular Trypanosoma cruzi infected in human U2OS cells after 48 hrs by confocal microscopy; type: functional, organism-based
Summary of the method: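 T. cruzi tissue-culture trypomastigotes were raised in LLC-MK2 cells. U2OS cells and parasites were mixed, dispensed onto compound plates and incubated 48 h at 37 °C, 5 % CO₂. Cells were fixed with 4 % paraformaldehyde, DRAQ5-stained and imaged by confocal microscopy to count parasites and infection ratio. Controls: benznidazole 400 µM and 1 % DMSO. EC₅₀ derived from infection ratio normalized to the controls.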

[9] = Cytotoxicity against human THP1 cells infected with intracellular amastigote stage of Leishmania donovani MHOM/ET/67/HU3; type: cell-based, THP-1; summary of the method: as §1
Leishmania donovani [10] = experiment: Antileishmanial activity against intracellular amastigote stage of Leishmania donovani MHOM/ET/67/HU3 infected in human THP1 cells after 3 days by confocal microscopy; type: functional, organism-based; conditions: MHOM/ET/67/HU3, THP-1, 72 h
Trypanosoma cruzi [11] = experiment: Antitrypanosomal activity against intracellular Trypanosoma cruzi infected in human U2OS cells assessed as reduction in parasite count at 6.25 uM after 48 hrs by confocal microscopy; type: functional, organism-based

Structure (SMILES)	EC50 (Leishmania donovani [3]) [µM]	EC50 (Trypanosoma cruzi [8]) [µM]	EC50 (Leishmania donovani [10]) [µM]	growth inhibition (GI) (Leishmania donovani [1])	selectivity ratio [2]	growth inhibition (GI) (Trypanosoma cruzi [4])	CC50 [5] [µM]	growth inhibition (GI) (Trypanosoma cruzi [6])	selectivity ratio [7]	CC50 [9] [µM]	growth inhibition (GI) (Trypanosoma cruzi [11])	inhibition (Trypanosoma cruzi [8])
C[C@@H]1[C@H](O)[C@@H](C)/C=C/C=C/C=C/C=C/C=C/C=C/C=C/[C@H](O[C@@H]2O[C@H](C)[C@@H](O)[C@H](N)[C@@H]2O)C[C@@H]2O[C@](O)(C[C@@H](O)C[C@@H](O)[C@H](O)CC[C@@H](O)C[C@@H](O)CC(=O)O[C@H]1C)C[C@H](O)[C@H]2C(=O)O [AMPHOTERICIN B]	0.22	–	–	Active	30.2	–	–	–	–	–	–	–
O=C(Cn1ccnc1[N+](=O)[O-])NCc1ccccc1 [BENZNIDAZOLE]	–	20.7	–	–	–	inactive	> 50	Active	> 2.42	–	–	–
c1ccc(CN2C3=NCCN3c3ccccc32)cc1	–	–	> 50	–	–	–	–	–	–	> 50	–	–
CCc1ccc(CN2C3=NCCN3c3ccccc32)cc1	–	33.7	42	–	> 1.19	–	> 50	–	> 1.48	> 50	–	–
Cc1cc2c(cc1C)N(Cc1ccc(C(C)(C)C)cc1)C1=NCCN12	–	> 50	> 50	–	–	–	> 50	–	–	> 50	–	–
Fc1ccc(F)c(-c2ccc(CN3C4=NCCN4c4ccccc43)cc2)c1	9.22	4.49	32.5	–	> 1.54	–	9.61	–	2.14	> 50	–	–
CCCCCCCCCCCCCCCCOP(=O)([O-])OCC[N+](C)(C)C [MILTEFOSINE]	11.1	–	4.83	Active	3.91	–	–	–	–	18.9	–	–
Fc1ccc(CN2C3=NCCN3c3ccccc32)cc1	–	> 50	> 50	–	–	–	> 50	–	–	> 50	–	–
Cc1cc(C)cc(CN2C3=NCCN3c3ccccc32)c1	–	> 50	> 50	–	–	–	> 50	–	–	> 50	–	–
FC(F)(F)c1ccc(CN2C3=NCCN3c3ccccc32)cc1	–	13.4	> 50	–	–	–	> 50	–	> 3.75	> 50	–	–
c1ccc(CN2C3=NCCN3c3ccccc32)nc1	–	> 50	> 50	–	–	–	> 50	–	–	> 50	–	–
CC(C)(C)c1ccc(OCCN2C3=NCCN3c3ccccc32)cc1	–	8.7	27.4	–	1.21	–	37.9	–	4.36	33.1	–	–
FC(F)(F)Oc1ccc(CN2C3=NCCN3c3ccccc32)cc1	–	–	> 50	–	–	–	–	–	–	> 50	–	–
CS(=O)(=O)c1ccc(CN2C3=NCCN3c3ccccc32)cc1	–	–	> 50	–	–	–	–	–	–	> 50	–	–
CC(C)(C)c1ccc(C(=O)CN2C3=NCCN3c3ccccc32)cc1	–	36	39.4	–	> 1.27	–	> 50	–	> 1.39	> 50	–	–
CC(C)c1ccc(CN2C3=NCCN3c3ccccc32)cc1	–	> 50	> 50	inactive	–	–	> 50	–	–	> 50	–	–
N#Cc1ccc(CN2C3=NCCN3c3ccccc32)cc1	–	–	> 50	–	–	–	–	–	–	> 50	–	–
CC(C)(C)c1ccc(CN2C3=NC(=O)CN3c3ccccc32)cc1	–	> 50	> 50	–	–	–	> 50	–	–	> 50	–	–

Now from value to compound, other results behind:

EC50 (Leishmania donovani [3]) [µM]	EC50 (Trypanosoma cruzi [8]) [µM]	EC50 (Leishmania donovani [10]) [µM]	Structure (SMILES)	growth inhibition (GI) (Leishmania donovani [1])	selectivity ratio [2]	growth inhibition (GI) (Trypanosoma cruzi [4])	CC50 [5] [µM]	growth inhibition (GI) (Trypanosoma cruzi [6])	selectivity ratio [7]	CC50 [9] [µM]	growth inhibition (GI) (Trypanosoma cruzi [11])	inhibition (Trypanosoma cruzi [8])
1.48	2.1	5.29	c1ccc(-c2ccc(CN3C4=NCCN4c4ccccc43)cc2)cc1	–	7.5	–	18.8	–	8.95	39.7	–	–
1.53	> 50	5.2	FC(F)(F)Oc1ccc(-c2ccc(CN3C4=NCCN4c4ccccc43)cc2)cc1	–	2.11	–	> 50	–	–	11	–	–
1.75	7.45	17.8	Cc1ccc(-c2ccc(CN3C4=NCCN4c4ccccc43)cc2)cc1	–	1.52	–	10.3	–	1.38	27.1	–	–
1.26	8.24	14	CC(C)(C)c1ccc(CN2C3=NCCN3c3cc(F)ccc32)cc1	–	> 3.57	–	50	–	6.07	> 50	–	–
1.71	1.6	5.4	c1ccc2c(c1)N1CCN=C1N2Cc1ccc(C2CCCCC2)cc1	–	4.19	–	6.1	–	3.81	22.8	–	–
1.25	1.1	3.05	CC(C)(C)c1ccc(CN2C3=NCCN3c3ccccc32)cc1	Active	> 16.4	–	36.5	–	33.2	> 50	Active	Dose-dependent effect
2.73	3.09	12.5	CC(C)(C)c1ccc(CN2C3=NCCCN3c3ccccc32)cc1	–	> 3.98	–	> 50	–	> 16.2	> 50	–	–
1.49	8.89	8.88	Fc1ccc(-c2ccc(CN3C4=NCCN4c4ccccc43)cc2)cc1	–	3.94	–	> 50	–	> 5.62	35	–	–
–	5.56	13.7	Clc1ccc(-c2ccc(CN3C4=NCCN4c4ccccc43)cc2)cc1	–	1.46	–	9.36	–	1.7	20	–	–
1.8	19.6	11	Cc1ccc2c(c1)N1CCN=C1N2Cc1ccc(C(C)(C)C)cc1	–	2.55	–	> 50	–	> 2.28	28.1	–	–
3.11	> 50	10.3	FC(F)(F)c1ccc(-c2ccc(CN3C4=NCCN4c4ccccc43)cc2)cc1	–	2.91	–	> 50	–	–	30	–	–
20.8	12.7	25.3	CC(C)(C)c1ccc(CCN2C3=NCCN3c3ccccc32)cc1	–	> 1.98	–	21	–	1.65	> 50	–	–
4.98	12.5	22.6	CC(C)(C)c1cccc(CN2C3=NCCN3c3ccccc32)c1	–	> 2.21	–	34.6	–	2.77	> 50	–	–
2.34	> 50	10.2	COc1ccc(-c2ccc(CN3C4=NCCN4c4ccccc43)cc2)cc1	–	2.25	–	> 50	–	–	23	–	–
2.22	6.21	7.33	CC(C)(C)c1ccc(CN2C3=NCCN3c3cc(Cl)ccc32)cc1	–	1.71	–	44.6	–	–	12.5	–	–
2.01	38.7	12.5	c1ccc(Oc2ccc(CN3C4=NCCN4c4ccccc43)cc2)cc1	–	3.82	–	20	–	0.52	48	–	–

Source: ChEMBL document CHEMBL3352366, “Synthesis and biological evaluation of 2,3-dihydroimidazo[1,2-a]benzimidazole derivatives against Leishmania donovani and Trypanosoma cruzi” (Eur J Med Chem, 2014)
